Test results taken from ChEMBL document CHEMBL2321761, “Discovery of novel dual inhibitors of the wild-type and the most prevalent drug-resistant mutant, S31N, of the M2 proton channel from influenza A virus” (J Med Chem, 2013).

Tested on: Influenza A virus
Test: Inhibition of Influenza A virus wild type M2 proton channel expressed in Xenopus laevis oocyte at 100 uM after 2 mins by two-electrode […] clamp assay
Method in brief: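 Full-length AM2 (WT) was expressed in Xenopus oocyte membranes and recorded by two-electrode voltage clamp during low-pH activation. Percent inhibition was read after only 2 min of exposure, before equilibrium was reached. IC50 values from this read-out are apparent kinetic values, not equilibrium dissociation constants.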

| Compound | inhibition [%] |
| --- | --- |
| c1ccc(CNC23CC4CC(CC(C4)C2)C3)nc1 | 12 |
| C[S+]([O-])c1ccc(CNC23CC4CC(CC(C4)C2)C3)cc1 (stereo unspecified) | 2 |
| O=[N+]([O-])c1ccc(CNC23CC4CC(CC(C4)C2)C3)cc1 | 49 |
| Oc1ccc(CNC23CC4CC(CC(C4)C2)C3)cc1 | 67 |
| NCc1ccc(CNC23CC4CC(CC(C4)C2)C3)cc1 | 3 |
| c1cnn(-c2ccc(CNC34CC5CC(CC(C5)C3)C4)cc2)c1 | 4 |
| Oc1ccccc1CNC12CC3CC(CC(C3)C1)C2 | 81 |
| COc1ccc(CNC23CC4CC(CC(C4)C2)C3)cc1 | 43 |
| COc1ccc(CNC23CC4CC(CC(C4)C2)C3)c(O)c1 | 56 |
| NC(=O)c1ccc(CNC23CC4CC(CC(C4)C2)C3)cc1 | 7 |
| c1ccc(CNC23CC4CC(CC(C4)C2)C3)cc1 | 77 |
| CC(=O)c1ccc(CNC23CC4CC(CC(C4)C2)C3)cc1 | 2 |
| Oc1ccc(CNC23CC4CC(CC(C4)C2)C3)c(Cl)c1 | 78 |
| Oc1ccc(CNC23CC4CC(CC(C4)C2)C3)cc1Cl | 78 |
| Fc1ccc(CNC23CC4CC(CC(C4)C2)C3)cc1 | 77 |
| Oc1cc(F)ccc1CNC12CC3CC(CC(C3)C1)C2 | 87 |
| COc1ccccc1CNC12CC3CC(CC(C3)C1)C2 | 22 |
| COc1ccc(COC23CC4CC(CC(C4)C2)C3)cc1 | 51 |
| COc1ccc(CNC23CC4CC(CC(C4)C2)C3)cc1O | 46 |
| Oc1ccc(CNC23CC4CC(CC(C4)C2)C3)c(O)c1 | 64 |
| COc1ccc(CN(C)C23CC4CC(CC(C4)C2)C3)cc1 | 34 |
| O=[N+]([O-])c1ccccc1CNC12CC3CC(CC(C3)C1)C2 | 48 |
| N#Cc1ccc(CNC23CC4CC(CC(C4)C2)C3)cc1 | 36 |

| Compound | inhibition [%] |
| --- | --- |
| OC1CCC(CNC23CC4CC(CC(C4)C2)C3)CC1 (racemic) | 16 |
| c1cc2cn[nH]c2cc1CNC12CC3CC(CC(C3)C1)C2 | 79 |
| c1cc(CNC23CC4CC(CC(C4)C2)C3)co1 | 73 |
| c1cc2c(cc1CNC13CC4CC(CC(C4)C1)C3)OCO2 | 54 |
| COc1ccc(CNC23CC4CC(CC(C4)C2)C3)c(OC)c1 | 16 |
| COc1cc(O)ccc1CNC12CC3CC(CC(C3)C1)C2 | 0 |
| C[C@@H]1[C@@H](/N=C/c2ccc(O)cc2)C[C@H]2C[C@@H]1C2(C)C | 91 |
| c1cc(-c2nnn[nH]2)ccc1CNC12CC3CC(CC(C3)C1)C2 | 6 |
| CC(=O)Nc1ccc(CNC23CC4CC(CC(C4)C2)C3)cc1 | 3 |
| CC(C)(C)OC(=O)Nc1ccc(CNC23CC4CC(CC(C4)C2)C3)cc1 | 13 |
| Oc1ccc(CNC23CC4CC(CC(C4)C2)C3)cc1O | 44 |
| c1cc(CNC23CC4CC(CC(C4)C2)C3)ccn1 | 6 |
| Oc1ccc(/C=N/C23CC4CC(CC(C4)C2)C3)cc1 | 81 |
| COC(=O)[C@H](Cc1cnc[nH]1)NCC12CC3CC(CC(C3)C1)C2 | 27 |
| O=[N+]([O-])c1cc(CNC23CC4CC(CC(C4)C2)C3)ccc1O | 66 |
| c1nc2cc(CNC34CC5CC(CC(C5)C3)C4)ccc2[nH]1 | 26 |
| CS(=O)(=O)c1ccc(CNC23CC4CC(CC(C4)C2)C3)cc1 | 45 |
| c1cn(-c2ccc(CNC34CC5CC(CC(C5)C3)C4)cc2)cn1 | 4 |
| Oc1cccc(CNC23CC4CC(CC(C4)C2)C3)c1 | 88 |
| COc1cc(CNC23CC4CC(CC(C4)C2)C3)ccc1O | 76 |
| Nc1ccc(CNC23CC4CC(CC(C4)C2)C3)cc1 | 31 |
| Oc1ccc(CNC23CC4CC(CC(C4)C2)C3)cc1F | 65 |
| OCc1ccc(CNC23CC4CC(CC(C4)C2)C3)cc1 | 26 |
